# Activity calls are given as the source filed them. No cut-off for these calls is given here.
# Legend:
# [1] = Cell cycle arrest in human RD cells assessed as G1 phase accumulation at 1 uM after 24 hrs by propidium iodide staining based flow cytometry (reference value: 56.7 +/- 1.48%); format: functional
# [2] = Antiproliferative activity against human SH-SY5Y cells after 72 hrs by XTT assay; format: functional, cell-based
# Method in brief: (§1)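 Cells plated at 1500–2000 per well by doubling time, treated after 24 h with a concentration series in six triplicate wells, and incubated 72 h without a medium change. XTT reagent was then added for 4 h at 37 °C and absorbance read at 490 nm. IC50 is the concentration halving absorbance versus untreated cells. Experiments run in triplicate.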
# [3] = Induction of apoptosis in human NB1 hTERT cells assessed as late apoptotic cells at 5 uM after 72 hrs by Annexin-V FITC/propidium iodide staining based flow cytometry (reference value: 4.6%); format: functional
# [4] = Cell cycle arrest in human MCF7 cells assessed as S phase accumulation at 1 uM after 24 hrs by propidium iodide staining based flow cytometry (reference value: 21.7 +/- 1.42%); format: functional
# [5] = Cell cycle arrest in human PC3 cells assessed as G2/M phase accumulation at 1 uM after 24 hrs by propidium iodide staining based flow cytometry (reference value: 26.8 +/- 1.69%); format: functional; settings: PC-3
# [6] = Cell cycle arrest in human NB-1 cells assessed as S phase accumulation at 1 uM after 24 hrs by propidium iodide staining based flow cytometry (reference value: 3.8%); settings: nb1, 24 h
# [7] = Antiproliferative activity against human MCF7 cells after 72 hrs by XTT assay; format: functional, cell-based; settings: MCF7, 72 h; method in brief: as §1
# [8] = tested on: HeLa; experiment: Selectivity ratio of IC50 for human MCF7 cells to IC50 for human HeLa cells; format: functional
# Method in brief: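 XTT viability: 1500–2000 cells/well plated by doubling time; compounds added after 24 h, then 72 h further culture without medium change. XTT reagent 4 h at 37 °C, absorbance read at 490 nm. IC50 is the concentration halving absorbance versus untreated cells; triplicate experiments. Ratio is MCF7 IC50 divided by IC50 in the named line.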
# [9] = Cell cycle arrest in human T98G cells assessed as G2/M phase accumulation at 1 uM after 24 hrs by propidium iodide staining based flow cytometry (reference value: 8.8 +/- 0.93%); format: functional
# [10] = Cell cycle arrest in human HeLa cells assessed as S phase accumulation at 1 uM after 8 hrs by propidium iodide staining based flow cytometry (reference value: 19.2%); format: functional
# [11] = tested on: A549; experiment: Induction of apoptosis in human A549 cells assessed as live cells at 5 uM after 72 hrs by Annexin-V FITC/propidium iodide staining based flow cytometry (reference value: 91.9%); format: functional
# [12] = Antiproliferative activity against human IBR3G cells after 72 hrs by XTT assay; format: cell-based; method in brief: as §1
# [13] = Cell cycle arrest in human SH-SY5Y cells assessed as G2/M phase accumulation at 1 uM after 24 hrs by propidium iodide staining based flow cytometry (reference value: 26.2 +/- 1.27%); format: functional
# [14] = Cell cycle arrest in human SH-SY5Y cells assessed as S phase accumulation at 1 uM after 24 hrs by propidium iodide staining based flow cytometry (reference value: 14.3 +/- 1.52%); format: functional
# [15] = Cell cycle arrest in human RD cells assessed as subG1 phase accumulation at 1 uM after 24 hrs by propidium iodide staining based flow cytometry relative to DMSO control; format: functional
# [16] = tested on: MCF7; experiment: Antiproliferative activity against human MCF7 cells at 0.5 uM after 72 hrs in presence of MRP1 inhibitor reversan by XTT assay relative to control; format: functional, cell-based
# Method in brief: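 Mcf7 cells treated after 24 h for 72 h at 37 °C, 5% CO2 with test compound at 0.5 μM alone or combined with harmine (1, 3, 5 μM) or reversan (5, 15, 25 μM). XTT was added for 4 h at 37 °C, absorbance read at 490 nm, and viability compared with control.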
# [17] = Cell cycle arrest in human Kelly cells assessed as S phase accumulation at 1 uM after 24 hrs by propidium iodide staining based flow cytometry (reference value: 16.1 +/- 1.28%); format: functional
# [18] = Induction of apoptosis in human NB-1 cells assessed as late apoptotic cells at 5 uM after 72 hrs by Annexin-V FITC/propidium iodide staining based flow cytometry (reference value: 3.3%); format: cell-based; settings: nb1, 72 h
# [19] = Induction of apoptosis in human NB1 hTERT cells assessed as live cells at 5 uM after 72 hrs by Annexin-V FITC/propidium iodide staining based flow cytometry (reference value: 93.2%); format: functional
# [20] = Antiproliferative activity against human IBR3-G SV40 cells after 72 hrs by XTT assay; format: functional, cell-based; settings: IBR3-G SV40, 72 h; method in brief: as §1
# [21] = Cell cycle arrest in human MCF7 cells assessed as G1 phase accumulation at 1 uM after 144 hrs by propidium iodide staining based flow cytometry (reference value: 65.9%); format: functional
# [22] = Cell cycle arrest in human MCF7 cells assessed as G2/M phase accumulation at 1 uM treated for 24 hrs followed by compound washout measured after 24 hrs by propidium iodide staining based flow cytometry (reference value: 26.4%); format: functional
# [23] = Cell cycle arrest in human HeLa cells assessed as G2/M phase accumulation at 1 uM after 8 hrs by propidium iodide staining based flow cytometry (reference value: 18.1%); format: functional
# [24] = Antiproliferative activity against human NB1 hTERT cells after 72 hrs by XTT assay; format: functional, cell-based; method in brief: as §1
# [25] = Cell cycle arrest in human NB1 hTERT cells assessed as G1 phase accumulation at 1 uM after 24 hrs by propidium iodide staining based flow cytometry (reference value: 52.3%); format: functional
# [26] = Cell cycle arrest in human NB-1 cells assessed as S phase accumulation at 1 uM after 72 hrs by propidium iodide staining based flow cytometry (reference value: 2.5%); settings: nb1, 72 h
# [27] = Cell cycle arrest in human T98G cells assessed as subG1 phase accumulation at 1 uM after 24 hrs by propidium iodide staining based flow cytometry relative to DMSO control; format: functional
# [28] = Cell cycle arrest in human NB1 hTERT cells assessed as sub G1 phase accumulation at 1 uM after 48 hrs by propidium iodide staining based flow cytometry relative to control; format: functional
# [29] = Antiproliferative activity against human NCI-H1299 cells after 72 hrs by XTT assay; format: functional, cell-based; settings: NCI-H1299, 72 h; method in brief: as §1
# [30] = tested on: SH-SY5Y; experiment: Disruption of beta-tubulin network in human SH-SY5Y cells assessed as pyknotic nuclei at 1 uM after 24 hrs by DAPI staining based immunofluorescence microscopic analysis; format: cell-based
# Method in brief: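 Cells seeded on glass coverslips (1 x 10^5/well), treated 24 h, fixed in 4% paraformaldehyde 15 min, permeabilized with 0.5% Triton X-100, blocked in 5% BSA/PBS, stained overnight at 4 °C with anti-β-tubulin (1:200) then fluorescent secondary antibody; nuclei counterstained with DAPI; microtubule organization and nuclear morphology examined by fluorescence microscopy.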
# [31] = Cell cycle arrest in human LAN1 cells assessed as S phase accumulation at 1 uM after 24 hrs by propidium iodide staining based flow cytometry (reference value: 23.5 +/- 1.32%); format: functional
# [32] = Cell cycle arrest in human NB-1 cells assessed as G1 phase accumulation at 1 uM after 48 hrs by propidium iodide staining based flow cytometry (reference value: 85.9%); settings: nb1, 48 h
compound,measurement,setting,value
Cc1[nH]c2c(c1-c1nnc(-c3ccccc3)o1)Cc1ccccc1-2,Activity,[1],36.9%
same,IC50,[2],0.07 µM
same,Activity,[3],13.2%
same,Activity,[4],6.3 to 10.4%
same,Activity,[5],72%
same,Activity,[6],3.2%
same,IC50,[7],1.7 µM
same,Ratio IC50,[8],28 - 34
same,Activity,[9],65.9%
same,Activity,[10],22.2%
same,Activity,[11],42.7%
same,IC50,[12],0.77 µM
same,Activity,[13],43.9%
same,Activity,[14],15.6%
same,Activity,[15],6.1%
same,Activity,[16],Active
same,Activity,[17],9.7%
same,Activity,[18],8.3%
same,Activity,[19],81%
same,IC50,[20],0.21 µM
same,Activity,[21],14.5%
same,Activity,[22],31.7%
same,Activity,[23],45.3%
same,IC50,[24],0.13 µM
same,Activity,[25],58.8%
same,Activity,[26],4.3%
same,Activity,[27],16.8%
same,Activity,[28],24.9%
same,IC50,[29],0.12 µM
same,Activity,[30],Active
same,Activity,[31],5.6%
same,Activity,[32],82.6%

# Source: ChEMBL document CHEMBL3877293, “Synthesis and Antineoplastic Evaluation of Novel Unsymmetrical 1,3,4-Oxadiazoles” (J Med Chem, 2016)
